Experimental data as given in ChEMBL document CHEMBL5352507, “Discovery of a Pan-Melanocortin Receptor Antagonist [Ac-DPhe(pI)-Arg-Nal(2')-Orn-NH2] at the MC1R, MC3R, MC4R, and MC5R that Mediates an Increased Feeding Response in Mice and a 40-Fold Selective MC1R Antagonist [Ac-DPhe(pI)-DArg-Nal(2')-Arg-NH2]” (J Med Chem, 2023).
Activity calls are given as the source filed them. No cut-off for these calls is given here. Bridge positions count the residues as written; N and C are the ends. Square brackets hold non-standard residues; d marks the D form. Peptide text beside a SMILES is read from it. dPhe(4-I) = N[C@H](Cc1ccc(I)cc1)C(=O)O; 2Nal = N[C@@H](Cc1ccc2ccccc2c1)C(=O)O; hArg = N=C(N)NCCCC[C@H](N)C(=O)O; Cit = NC(=O)NCCC[C@H](N)C(=O)O; Orn = NCCC[C@H](N)C(=O)O; Dab = NCC[C@H](N)C(=O)O; Dap = NC[C@H](N)C(=O)O

Key:
Melanocortin receptor 5 [1] = target: T1, Melanocortin receptor 5 (Mus musculus, UniProt P41149); assay: Binding affinity to mouse MC5R expressed in HEK293 cells coexpressing CRE/beta-galactosidase assessed as inhibition constant; type: cell-based
T1 sequence (P41149 whole entry): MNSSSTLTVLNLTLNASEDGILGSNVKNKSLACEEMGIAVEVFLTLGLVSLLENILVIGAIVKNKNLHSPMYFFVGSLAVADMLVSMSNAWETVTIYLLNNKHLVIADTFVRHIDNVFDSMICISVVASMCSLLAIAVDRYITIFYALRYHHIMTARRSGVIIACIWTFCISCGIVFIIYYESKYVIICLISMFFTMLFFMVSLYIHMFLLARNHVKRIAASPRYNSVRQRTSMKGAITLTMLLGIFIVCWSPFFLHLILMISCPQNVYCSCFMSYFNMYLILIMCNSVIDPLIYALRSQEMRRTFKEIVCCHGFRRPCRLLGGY

[2] = target: Melanocyte-stimulating hormone receptor (Homo sapiens, UniProt Q01726); assay: Binding affinity to human MC1R
Melanocyte-stimulating hormone receptor (Homo sapiens, UniProt Q01726), sequence (Q01726 whole entry): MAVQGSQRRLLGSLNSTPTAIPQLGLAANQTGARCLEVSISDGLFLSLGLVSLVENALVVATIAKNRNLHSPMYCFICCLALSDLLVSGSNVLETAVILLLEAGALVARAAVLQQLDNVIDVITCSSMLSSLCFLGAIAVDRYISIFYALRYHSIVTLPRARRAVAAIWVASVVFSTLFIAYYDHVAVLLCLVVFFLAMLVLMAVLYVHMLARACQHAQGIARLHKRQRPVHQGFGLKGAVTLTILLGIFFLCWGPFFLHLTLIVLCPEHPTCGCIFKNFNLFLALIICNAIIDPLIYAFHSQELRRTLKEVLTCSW

Melanocortin receptor 3 [3] = target: T2, Melanocortin receptor 3 (Mus musculus, UniProt P33033); assay: Agonist activity against mouse MC3R expressed in HEK293 cells assessed as increase in cAMP level incubated for 2 hrs by AlphaScreen assay; type: functional, cell-based
T2 sequence (P33033 whole entry): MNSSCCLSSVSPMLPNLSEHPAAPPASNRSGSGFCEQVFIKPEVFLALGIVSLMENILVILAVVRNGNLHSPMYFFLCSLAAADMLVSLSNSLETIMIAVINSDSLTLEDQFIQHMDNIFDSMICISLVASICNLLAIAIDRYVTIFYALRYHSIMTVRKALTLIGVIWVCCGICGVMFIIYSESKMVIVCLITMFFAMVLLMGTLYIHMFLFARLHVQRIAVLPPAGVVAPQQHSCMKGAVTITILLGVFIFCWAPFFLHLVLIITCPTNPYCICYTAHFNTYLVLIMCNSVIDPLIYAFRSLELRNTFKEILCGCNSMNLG

Melanocortin receptor 5 [4] = target: T1, Melanocortin receptor 5; assay: Agonist activity against mouse MC5R expressed in HEK293 cells assessed as increase in cAMP level incubated for 2 hrs by AlphaScreen assay; type: functional, cell-based
Melanocortin receptor 4 [5] = target: T3, Melanocortin receptor 4 (Mus musculus, UniProt P56450); assay: Agonist activity against mouse MC4R expressed in HEK293 cells assessed as increase in cAMP level incubated for 2 hrs by AlphaScreen assay; type: functional, cell-based
T3 sequence (P56450 whole entry): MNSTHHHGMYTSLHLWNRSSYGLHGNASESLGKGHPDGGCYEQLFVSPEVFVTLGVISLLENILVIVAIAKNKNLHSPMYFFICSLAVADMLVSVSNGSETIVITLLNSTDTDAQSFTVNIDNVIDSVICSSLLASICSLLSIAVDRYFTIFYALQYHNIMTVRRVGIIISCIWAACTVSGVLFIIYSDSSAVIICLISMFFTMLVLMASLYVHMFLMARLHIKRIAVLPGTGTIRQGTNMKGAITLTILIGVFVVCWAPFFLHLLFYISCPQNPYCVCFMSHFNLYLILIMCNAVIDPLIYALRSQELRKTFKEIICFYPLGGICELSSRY

[6] = target: T4, Melanocyte-stimulating hormone receptor (Mus musculus, UniProt Q01727); assay: Agonist activity against mouse MC1R expressed in HEK293 cells assessed as increase in cAMP level incubated for 2 hrs by AlphaScreen assay; type: functional, cell-based
T4 sequence (Q01727 whole entry): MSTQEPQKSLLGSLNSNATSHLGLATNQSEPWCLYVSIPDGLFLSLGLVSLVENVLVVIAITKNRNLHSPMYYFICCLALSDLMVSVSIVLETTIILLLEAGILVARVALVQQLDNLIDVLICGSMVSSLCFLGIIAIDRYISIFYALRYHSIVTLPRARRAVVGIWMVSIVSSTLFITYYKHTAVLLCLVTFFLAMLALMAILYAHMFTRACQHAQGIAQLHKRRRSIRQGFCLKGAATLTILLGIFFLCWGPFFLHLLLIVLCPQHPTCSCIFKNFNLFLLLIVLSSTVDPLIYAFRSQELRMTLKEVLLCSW

Melanocortin receptor 4 [7] = target: T3, Melanocortin receptor 4; assay: Binding affinity to mouse MC4R expressed in HEK293 cells assessed as inhibition constant by schild plot analysis; type: cell-based
Melanocortin receptor 3 [8] = target: T2, Melanocortin receptor 3; assay: Binding affinity to mouse MC3R expressed in HEK293 cells assessed as inhibition constant by schild plot analysis; type: cell-based
[9] = target: T4, Melanocyte-stimulating hormone receptor; assay: Partial agonist activity against mouse MC1R expressed in HEK293 cells assessed as increase in cAMP level incubated for 2 hrs by AlphaScreen assay; type: functional, cell-based
[10] = Toxicity in C57BL/6J mouse assessed as reduction in body weight at 10 to 15 nmol per mouse, IT measured for 24 to 48 hrs; conditions: in vivo, other, dose lower 10 nmol, time lower 24 hrs, dose upper 15 nmol, time upper 48 hrs
How it was run: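 Wild-type male and female mice (129/Sv×C57BL/6J) in a crossover design, given 10 or 15 nmol intrathecally in 5 μL DMSO/water vehicle. Body weight recorded at 0, 24 and 48 h and compared with vehicle-treated controls.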

Mus musculus [11] = assay: In vivo antagonist activity MC4R in wild type C57BL/6J mouse assessed as increase in food intake at 15 nmol per mouse, IT administered directly into the spinal canal and measured for 2 to 6 hrs; type: functional, organism-based; conditions: time 2-6 hrs
How it was run: (§1)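 Wild-type male and female mice (mixed 129/Sv×C57BL/6J, in-house colony) on a reversed 12-h light/dark cycle with chow ad libitum. Crossover design with 6–7 days between treatments. […] Cumulative food intake weighed at 0–72 h. n ≥ 8 per group; two-way ANOVA against vehicle.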

Mus musculus [12] = assay: In vivo antagonist activity MC4R in wild type C57BL/6J mouse assessed as increase in food intake at 10 to 15 nmol per mouse, IT administered directly into the spinal canal and measured for 24 hrs; type: functional, organism-based; conditions: dose 10-15 nmol; how it was run: as §1
Mus musculus [13] = assay: In vivo antagonist activity MC4R in wild type C57BL/6J mouse assessed as increase in food intake at 10 nmol per mouse, IT administered directly into the spinal canal and measured for 4 to 6 hrs; type: functional, organism-based; conditions: time 4-6 hrs; how it was run: as §1
Melanocortin receptor 5 [14] = target: T1, Melanocortin receptor 5; assay: Binding affinity to mouse MC5R expressed in HEK293 cells assessed as inhibition constant by schild plot analysis; type: cell-based
[15] = target: T4, Melanocyte-stimulating hormone receptor; assay: Binding affinity to mouse MC1R expressed in HEK293 cells assessed as inhibition constant by schild plot analysis; type: cell-based
[16] = target: T4, Melanocyte-stimulating hormone receptor; assay: Binding affinity to mouse MC1R expressed in HEK293 cells coexpressing CRE/beta-galactosidase assessed as inhibition constant; type: cell-based

Row | EC50 (Melanocortin receptor 3 [3]) [µM] | EC50 (Melanocortin receptor 5 [4]) [µM] | EC50 (Melanocortin receptor 4 [5]) [µM] | SMILES | other results
1 |  |  |  | CCCC[C@H](NC(C)=O)C(=O)N[C@H]1CC(=O)NCCCC[C@@H](C(N)=O)NC(=O)[C@@H](Cc2ccc3ccccc3c2)NC(=O)[C@H](CCCNC(=N)N)NC(=O)[C@@H](Cc2ccc3ccccc3c2)NC(=O)[C@H](Cc2cn(C)cn2)NC1=O | Ki (Melanocortin receptor 5 [1]): 0.063 µM
2 |  |  |  | CC(C)[C@H](NC(=O)[C@@H]1CCC(=O)NCC(=O)N[C@@H](C2CCCC2)C(=O)N[C@H](Cc2ccc3ccccc3c2)C(=O)N[C@@H](CCCNC(=N)N)C(=O)N[C@@H](Cc2c[nH]c3ccccc23)C(=O)N1)C(=O)N[C@H](C(=O)NCC(N)=O)C(C)C | Ki [2]: 0.053 µM
3 | > 100 | > 100 | > 100 | CC(=O)N[C@H](Cc1ccc(I)cc1)C(=O)N[C@@H](CCC(=O)O)C(=O)N[C@@H](Cc1ccc2ccccc2c1)C(=O)N[C@@H](CCCNC(=N)N)C(N)=O (Ac-[dPhe(4-I)]E[2Nal]R-NH2) | EC50 [6]: > 100 µM
4 |  | > 100 | > 100 | CC(=O)N[C@H](Cc1ccc(I)cc1)C(=O)N[C@@H](Cc1c[nH]cn1)C(=O)N[C@@H](Cc1ccc2ccccc2c1)C(=O)N[C@@H](CCCNC(=N)N)C(N)=O (Ac-[dPhe(4-I)]H[2Nal]R-NH2) | Ki (Melanocortin receptor 4 [7]): 0.1 µM
5 |  |  | > 100 | CC(=O)N[C@H](Cc1ccc(I)cc1)C(=O)N[C@@H](CCCCN)C(=O)N[C@@H](Cc1ccc2ccccc2c1)C(=O)N[C@@H](CCCNC(=N)N)C(N)=O (Ac-[dPhe(4-I)]K[2Nal]R-NH2) | 
6 |  | > 100 | > 100 | CC(=O)N[C@H](Cc1ccc(I)cc1)C(=O)N[C@@H](CCCNC(=N)N)C(=O)N[C@@H](Cc1ccc2ccccc2c1)C(=O)N[C@@H](Cc1c[nH]cn1)C(N)=O (Ac-[dPhe(4-I)]R[2Nal]H-NH2) | Ki (Melanocortin receptor 3 [8]): 0.1 µM; EC50 [9]: 0.4 µM
7 | > 100 | > 100 | > 100 | CC(=O)N[C@H](Cc1ccc(I)cc1)C(=O)N[C@@H](CCCNC(=N)N)C(=O)N[C@@H](Cc1ccc2ccccc2c1)C(=O)N[C@@H](CCCNC(N)=O)C(N)=O (Ac-[dPhe(4-I)]R[2Nal][Cit]-NH2) | EC50 [6]: > 100 µM
8 | > 100 | > 100 | > 100 | CC(=O)N[C@H](Cc1ccc(I)cc1)C(=O)N[C@@H](CCCNC(=N)N)C(=O)N[C@@H](Cc1ccc2ccccc2c1)C(=O)N[C@@H](CCN)C(N)=O (Ac-[dPhe(4-I)]R[2Nal][Dab]-NH2) | EC50 [9]: 1.1 µM
9 | > 100 | > 100 | > 100 | CC(=O)N[C@H](Cc1ccc(I)cc1)C(=O)N[C@@H](CCCNC(=N)N)C(=O)N[C@@H](Cc1ccc2ccccc2c1)C(=O)N[C@@H](CN)C(N)=O (Ac-[dPhe(4-I)]R[2Nal][Dap]-NH2) | 
10 |  |  |  | CC(=O)N[C@H](Cc1ccc(I)cc1)C(=O)N[C@@H](CCCNC(=N)N)C(=O)N[C@@H](Cc1ccc2ccccc2c1)C(=O)N[C@@H](CCCN)C(N)=O (Ac-[dPhe(4-I)]R[2Nal][Orn]-NH2) | Activity [10]: Non-Toxic; Activity (Mus musculus [11]): Active; Activity (Mus musculus [12]): inactive; Activity (Mus musculus [13]): Active
11 | > 100 | > 100 | > 100 | CC(=O)N[C@H](Cc1ccc(I)cc1)C(=O)N[C@@H](CCCNC(=N)N)C(=O)N[C@@H](Cc1ccc2ccccc2c1)C(=O)N[C@@H](CCCCNC(=N)N)C(N)=O (Ac-[dPhe(4-I)]R[2Nal][hArg]-NH2) | Ki (Melanocortin receptor 5 [14]): 1 µM
12 |  | > 100 | > 100 | CC(=O)N[C@H](Cc1ccc(I)cc1)C(=O)N[C@@H](CCCNC(N)=O)C(=O)N[C@@H](Cc1ccc2ccccc2c1)C(=O)N[C@@H](CCCNC(=N)N)C(N)=O (Ac-[dPhe(4-I)][Cit][2Nal]R-NH2) | 
13 | > 100 | > 100 | > 100 | CC(=O)N[C@H](Cc1ccc(I)cc1)C(=O)N[C@@H](CN)C(=O)N[C@@H](Cc1ccc2ccccc2c1)C(=O)N[C@@H](CCCNC(=N)N)C(N)=O (Ac-[dPhe(4-I)][Dap][2Nal]R-NH2) | Ki [15]: 0.1 µM; EC50 [6]: > 100 µM
14 | > 100 | > 100 | > 100 | CC(=O)N[C@H](Cc1ccc(I)cc1)C(=O)N[C@@H](CCCN)C(=O)N[C@@H](Cc1ccc2ccccc2c1)C(=O)N[C@@H](CCCNC(=N)N)C(N)=O (Ac-[dPhe(4-I)][Orn][2Nal]R-NH2) | Ki (Melanocortin receptor 4 [7]): 0.1 µM
15 |  |  | > 100 | CC(=O)N[C@H](Cc1ccc(I)cc1)C(=O)N[C@H](CCCCN)C(=O)N[C@@H](Cc1ccc2ccccc2c1)C(=O)N[C@@H](CCCNC(=N)N)C(N)=O (Ac-[dPhe(4-I)][dK][2Nal]R-NH2) | EC50 [6]: > 100 µM
16 |  |  |  | C[C@@H]1NC(=O)[C@H](CC(N)=O)NC(=O)[C@H](Cc2ccccc2)NC(=O)[C@H](Cc2ccccc2)NC(=O)[C@H](CCCN=C(N)N)NC(=O)[C@@H](NC(=O)[C@@H](N)Cc2ccc(O)cc2)CCC(=O)NC[C@@H](C(=O)N[C@@H](Cc2ccc(O)cc2)C(N)=O)NC(=O)[C@H](Cc2ccccc2)NC1=O (H-YERFFNAF[Dap]Y-NH2; lactam 2-9) | Ki [16]: 1.2 µM
